Source: PubChem
SIAE inh = blocks human sialic acid acetylesterase; inhibition, % at 9.66 µM; AID 1053197; SIAE FP-Rh probe binding, fluorescence polarization; Q9HAT2; 370,000 compounds, 0.69% hits;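 active means inhibition above a cutoff: mean of compounds within the control limits plus 3 SD of those, cut at about 17% in these data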
Target sequence (Q9HAT2 whole entry, looked up): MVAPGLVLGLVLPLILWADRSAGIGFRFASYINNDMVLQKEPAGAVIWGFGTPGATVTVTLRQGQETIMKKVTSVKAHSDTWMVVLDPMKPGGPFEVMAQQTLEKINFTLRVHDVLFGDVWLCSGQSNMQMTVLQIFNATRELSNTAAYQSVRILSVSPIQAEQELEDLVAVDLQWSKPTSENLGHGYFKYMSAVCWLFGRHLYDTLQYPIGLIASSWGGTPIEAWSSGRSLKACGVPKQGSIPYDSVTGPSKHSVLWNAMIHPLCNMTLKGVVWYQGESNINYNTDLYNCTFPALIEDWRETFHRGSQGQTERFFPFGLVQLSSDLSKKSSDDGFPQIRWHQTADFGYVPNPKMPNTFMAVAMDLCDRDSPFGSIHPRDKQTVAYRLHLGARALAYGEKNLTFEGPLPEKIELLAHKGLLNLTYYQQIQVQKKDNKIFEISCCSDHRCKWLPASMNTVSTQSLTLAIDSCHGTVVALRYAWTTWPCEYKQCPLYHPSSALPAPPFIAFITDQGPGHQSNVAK
rCAG binder = molecules binding r(CAG) RNA repeats. r(CAG) RNA repeat, TO-PRO-1 dye displacement fluorescence. 370,000 compounds, 1.3% hits. inhibition, % at 3 µM;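 active means inhibition above the plate cutoff, the mean of all test compounds on that plate plus 3 SD, cut at about 35% in these data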;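 further: higher means more dye released from RNA so lower well fluorescence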
ABHD4 inh = ABHD4 (mouse) inhibition, primary FP screen; purified mABHD4, FP-Rh probe fluorescence polarization; inhibition, % at 8.92 µM; 370,000 compounds, 0.54% hits; Q8VD66;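 active means inhibition exceeding the mean over every tested compound plus 3 SD, cut at about 30% in these data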
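System: mouse ABHD4 enzyme, wild type / Medium: HEPES pH 7.0, NaCl, Pluronic buffer / Reagent: FP-Rh activity-based fluorescent probe / Control set: S159A mutant high control, sample median low control / Detection: fluorescence polarization with parallel and perpendicular emission, 525/598 nm / Schedule: 45 min + 60 min at 25 °C / Compound dosing: 8.92 µM, single dose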
HTRA1 inhibitor = blocks human HTRA1 serine peptidase | inhibition, % at 5.96 µM | 340,000 compounds, 0.5% hits | Q92743 | AID 504803 | recombinant HTRA1, FP-rhodamine activity-based probe, fluorescence polarization; in the data active means inhibition above about 36%
TCR CD3 inh = inhibitors of human TCR-CD3 interaction | TAMRA-labeled TCR probe fluorescence, biochemical | inhibition, % at 9.4 µM | 360,000 compounds, 0.37% hits; in the data active means inhibition above about 19%;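 further: recombinant mutant TCR 2C K166C tagged with TAMRA read by polarization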
HTRA1 inh conf = HTRA1 (human) inhibition, confirmation; shares compounds with HTRA1 inhibitor; recombinant HTRA1, FP-rhodamine activity-based probe, fluorescence polarization; inhibition, % at 5.96 µM; 1,600 compounds, 66% hits; AID 540248;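 active means mean inhibition over three repeats above a set limit taken from the earlier primary screen, cut at about 37% in these data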;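 further: inhibitors block probe binding so polarization drops and inhibition rises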
Large screens that a line does not name were inactive (follow-up assays come after a bar, where shown). This is a sample that favours compounds with a hit; in the whole collection about 2.5% have one here.

Cc1ccc(Nc2c([N+](=O)[O-])ccc3c2=NC2(CCCCC2)N=3)cc1	HTRA1 inhibitor 37 | HTRA1 inh conf 75
COC(=O)C1=C(C(=O)OC)SC(=C2C(=S)C(C)(C)N(C(=O)C3CC3)c3ccccc32)S1	HTRA1 inhibitor 45 | HTRA1 inh conf 52
COC(=O)[C@@H](Cc1ccccc1)NC(=O)[C@H]1O[C@@H](n2cnc3c(N)ncnc32)[C@H](O)[C@@H]1O	none (no result: HTRA1 inhibitor)
O=C(Nc1c(F)cc(F)cc1Br)c1cc2nc(C(F)F)cc(C(F)F)n2n1	none
O=C1CCC/C(=N/Nc2ccc(Cl)cc2)C1	HTRA1 inhibitor 37 | HTRA1 inh conf 42
Cc1ccc(S(=O)(=O)/N=C2\C=C(Nc3ccc(O)cc3)C(=O)c3ccccc32)cc1	HTRA1 inhibitor 88 (no result: SIAE inh, rCAG binder, ABHD4 inh, TCR CD3 inh) | HTRA1 inh conf 77
C/C(=N\Nc1nccnc1Cl)c1ccc(O)cc1	none
Oc1c(CN2CCN(c3ccccc3)CC2)cc(Br)c2cccnc12	HTRA1 inhibitor 56 | HTRA1 inh conf 44
CCN(CC)S(=O)(=O)c1cc(NC(=O)CCNC(=O)c2ccccc2Cl)ccc1C	none
Nc1cc([N+](=O)[O-])cc2oc(-c3ccccc3)cc12	HTRA1 inhibitor 45 | HTRA1 inh conf 38
CCOC(=O)NC(=O)C(=CNc1ccccc1C)C(=O)NC(=O)OCC	none
COc1cc(/C=N/NC(=O)c2cc3ccccc3cc2O)ccc1OCCN1CCCCC1	HTRA1 inhibitor 48 | HTRA1 inh conf inactive
O=C(/C=C/c1ccccc1Cl)c1ccccc(=O)c1O	HTRA1 inhibitor 44 | HTRA1 inh conf 46
CC(=O)NC(c1cccs1)c1cc(Cl)c2ccccc2c1O (stereo unspecified)	none
CCn1nc(C(=O)Nc2ccc(Cl)c(S(=O)(=O)N3CCOCC3)c2)c2ccccc2c1=O	none
O=C1C(Nc2ccccc2)=C/C(=N/S(=O)(=O)c2cccs2)c2ccccc21	HTRA1 inhibitor 63 (no result: SIAE inh, rCAG binder, ABHD4 inh, TCR CD3 inh) | HTRA1 inh conf 62
CCc1ccc2[nH]c(=O)c(C3C(C#N)=C(N)Oc4c3ccc3cccnc43)cc2c1 (stereo unspecified)	HTRA1 inhibitor 82 | HTRA1 inh conf inactive
CCC1(CC)C(=O)N(C)C(=O)NC1=Nc1ccccc1	none
NC(=O)c1ccc(NS(=O)(=O)c2ccc(Br)s2)cc1	none
CC(C)(C)C(=O)N1c2ccccc2CCc2ccccc21	none
O=C(NCCc1ccccc1)c1ccc2nc(-c3ccco3)c(-c3ccco3)nc2c1	HTRA1 inhibitor 47 (no result: SIAE inh, rCAG binder, ABHD4 inh, TCR CD3 inh) | HTRA1 inh conf inactive
CCOC(=O)N1CCN(S(=O)(=O)c2ccc(C)cc2)C1c1ccccc1 (stereo unspecified)	none
Cc1ccc(S(=O)(=O)/N=C2/C=C(Sc3ncn[nH]3)C(=O)c3ccccc32)cc1	none (no result: SIAE inh, rCAG binder, ABHD4 inh, TCR CD3 inh)
CCOC(=O)CSc1nc2c(sc(=S)n2-c2ccccc2)c(=O)n1-c1ccc(OC)cc1OC	none
CCN(CC)c1ccc(N)cc1	HTRA1 inhibitor 44 (no result: SIAE inh, rCAG binder, ABHD4 inh, TCR CD3 inh) | HTRA1 inh conf 66
CCc1c(C)[nH]c2ccc(OC)cc2c1=S	none
COCCn1c(C)cc(/C=N/NC(=O)c2cc3ccccc3cc2O)c1C	HTRA1 inhibitor 44 (no result: SIAE inh, rCAG binder, ABHD4 inh, TCR CD3 inh) | HTRA1 inh conf inactive
O=S(=O)(c1cccc2cccnc12)n1cnc2ccccc21	none
Nc1sc2c(c1C(=O)NC1CC1)CCCC2	HTRA1 inhibitor 47 | HTRA1 inh conf inactive
C(=N\Nc1nc2ccccc2[nH]1)/c1cccc2cccnc12	HTRA1 inhibitor 49 | HTRA1 inh conf 54
CCc1cc2c(=O)c(-c3nc4ccccc4n3C)c(COCC(=O)O)oc2cc1OC(=O)C(C)(C)C	HTRA1 inhibitor 48 | HTRA1 inh conf inactive
CSc1nc2c(c(=O)n1-c1ccc(F)cc1)SCC2	none
O=C(COC(=O)c1ccc([N+](=O)[O-])s1)Nc1ncc(C(F)(F)F)cc1Cl	HTRA1 inhibitor 38 | HTRA1 inh conf 63
CC(NC(=O)c1ccccc1NC(=O)c1ccncc1)c1ccccc1 (stereo unspecified)	none
COc1cc(C2Nc3cccc4cccc(c34)N2)cc(OC)c1O	SIAE inh 47, rCAG binder 36, HTRA1 inhibitor 39 | HTRA1 inh conf inactive
O=C(CSc1nc2ccccc2s1)N1CCOCC1	HTRA1 inhibitor 161 | HTRA1 inh conf inactive
Cc1cc(-c2csc(N)n2)c(C)n1CCC(C)C	HTRA1 inhibitor 53 | HTRA1 inh conf 63
Cc1ccc2cc(C3C(C#N)=C(N)Oc4c3ccc3cccnc43)c(=O)[nH]c2c1 (stereo unspecified)	HTRA1 inhibitor 79 (no result: SIAE inh, rCAG binder, ABHD4 inh, TCR CD3 inh) | HTRA1 inh conf 58
CN(C)/C=C/c1onc(-c2c(Cl)cccc2Cl)c1C#N	none
CC1CC(C)CN(C(=O)c2ccc3c(c2NCCO)C(=O)c2ccccc2C3=O)C1 (stereo unspecified)	HTRA1 inhibitor 41 | HTRA1 inh conf 53
O=C(Oc1c(CN2CCOCC2)cc(Cl)c2cccnc12)c1ccccc1Br	HTRA1 inhibitor 39 | HTRA1 inh conf inactive
C[C@H]1CN([C@@H](C)CO)C(=O)Cc2cc(NC(=O)CCC(F)(F)F)ccc2O[C@H]1CN(C)S(=O)(=O)c1ccc(Cl)cc1	none
COc1ccc(NC(=S)NC(NC(=O)c2ccccc2Cl)C(Cl)(Cl)Cl)c([N+](=O)[O-])c1 (stereo unspecified)	none
CC(C)c1cc(C(=O)OCC(=O)NC2CC2)c(O)c(C(C)C)c1	none
CCOC(=O)c1cccc(N2C(=O)C3C4C=CC(CC4)C3C2=O)c1 (stereo unspecified)	none
Cc1ccc(/C=C/C(=O)c2ccccc(=O)c2O)c(C)c1	HTRA1 inhibitor 53 | HTRA1 inh conf 45
O=C(O)CCNC(=O)/C(=C\C=C\c1ccccc1)NC(=O)c1ccccc1	none
O=C(O)c1ccc(/C=C/c2ccc3cccc(O)c3n2)cc1	none
Cc1c2ccccc2nc2ccccc12	none
Cc1ccc(/C=C2/SC(=O)NC2=S)o1	HTRA1 inhibitor 40 (no result: SIAE inh, rCAG binder, ABHD4 inh, TCR CD3 inh) | HTRA1 inh conf inactive
NC(=Nc1nc(-c2ccccn2)cc2ccccc12)c1ccccn1	HTRA1 inhibitor 69 | HTRA1 inh conf 78
NNC(=O)c1oc2nc(-c3ccccc3)cc(-c3ccccc3)c2c1N	HTRA1 inhibitor 47 | HTRA1 inh conf inactive
N/C(=N/OC(=O)c1ccccc1Cl)c1ncc([N+](=O)[O-])s1	HTRA1 inhibitor 57 | HTRA1 inh conf inactive
Cc1ccc(C(=O)NCC(c2ccco2)N2CCc3ccccc32)cc1C (stereo unspecified)	none
COC(=O)c1sccc1NC(=O)c1cc(OC)cc(OC)c1	none
Cc1c(Cl)cccc1NS(=O)(=O)c1ccc2c(c1)C1C=CCC1C(c1ccc(C(=O)O)cc1)N2 (stereo unspecified)	HTRA1 inhibitor 38 (no result: SIAE inh, rCAG binder, ABHD4 inh, TCR CD3 inh) | HTRA1 inh conf inactive
O=C(CN1CCN(S(=O)(=O)c2ccc(Cl)cc2)CC1)c1ccc(O)c(O)c1	HTRA1 inhibitor 43 (no result: SIAE inh, rCAG binder, ABHD4 inh, TCR CD3 inh) | HTRA1 inh conf 44
Oc1c(Br)cc(Br)c2cccnc12	SIAE inh 27, HTRA1 inhibitor 58 | HTRA1 inh conf 59
Cc1cc(N2CCN(C(=O)c3ccco3)CC2)c2ccccc2n1	none
Cc1nc(-c2cc(C#N)c(=O)[nH]c2C)cs1	none
